Activity calls are given as the source filed them. No cut-off for these calls is given here.
Assays:
[1] = biological target: Protein kinase C alpha type (Homo sapiens) (UniProt P17252); assay: Inhibition of human PRKCA at 100 uM relative to control
[2] = biological target: Delta-type opioid receptor (Homo sapiens) (UniProt P41143); assay: Inhibition of human delta opioid receptor at 10 uM relative to control
[3] = biological target: Natriuretic peptides A (Cavia porcellus) (UniProt P27596); assay: Inhibition of guinea pig atrial natriuretic factor at 10 uM relative to control; settings: Cardiac atrium
Chain of Natriuretic peptides A (Cavia porcellus) (P27596 whole entry): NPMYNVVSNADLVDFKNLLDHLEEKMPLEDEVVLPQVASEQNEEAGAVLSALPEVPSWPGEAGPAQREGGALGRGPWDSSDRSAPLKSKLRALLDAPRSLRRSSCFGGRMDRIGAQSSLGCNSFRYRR

[4] = biological target: GABA-A receptor; alpha-5/beta-3/gamma-2 (Homo sapiens) (UniProt P18507+P28472+P31644); assay: Inhibition of human GABA alpha5beta3gamma2 receptor at 10 uM relative to control; type: protein-complex assay
[5] = biological target: T1, 5-hydroxytryptamine receptor 1A (Homo sapiens) (UniProt P08908); assay: Inhibition of human 5-HT1A receptor at 10 uM relative to control
T1 sequence (whole entry): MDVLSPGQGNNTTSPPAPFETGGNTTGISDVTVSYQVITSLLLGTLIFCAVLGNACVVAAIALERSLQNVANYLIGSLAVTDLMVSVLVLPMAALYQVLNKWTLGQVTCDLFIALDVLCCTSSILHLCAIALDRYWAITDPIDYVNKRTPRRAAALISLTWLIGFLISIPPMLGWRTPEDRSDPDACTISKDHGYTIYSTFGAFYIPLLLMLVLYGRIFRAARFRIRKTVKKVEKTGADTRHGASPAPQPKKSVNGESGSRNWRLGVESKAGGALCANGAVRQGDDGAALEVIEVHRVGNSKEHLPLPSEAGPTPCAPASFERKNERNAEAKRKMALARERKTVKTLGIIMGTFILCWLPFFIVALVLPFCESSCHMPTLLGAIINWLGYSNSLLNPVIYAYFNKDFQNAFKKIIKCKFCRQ

[6] = biological target: Somatostatin receptor type 3 (Homo sapiens) (UniProt P32745); assay: Inhibition of human SST3 receptor at 10 uM relative to control
[7] = biological target: Estrogen receptor (Homo sapiens) (UniProt P03372); assay: Inhibition of human ERalpha receptor at 10 uM relative to control
Cavia porcellus = organism: Cavia porcellus; assay: Inhibition of guinea pig adenosine transporter at 0.1 uM relative to control
D(3) dopamine receptor [8] = biological target: T2, D(3) dopamine receptor (Homo sapiens, UniProt P35462); assay: Inhibition of human dopamine D3 receptor at 10 uM relative to control
T2 sequence (P35462 whole entry): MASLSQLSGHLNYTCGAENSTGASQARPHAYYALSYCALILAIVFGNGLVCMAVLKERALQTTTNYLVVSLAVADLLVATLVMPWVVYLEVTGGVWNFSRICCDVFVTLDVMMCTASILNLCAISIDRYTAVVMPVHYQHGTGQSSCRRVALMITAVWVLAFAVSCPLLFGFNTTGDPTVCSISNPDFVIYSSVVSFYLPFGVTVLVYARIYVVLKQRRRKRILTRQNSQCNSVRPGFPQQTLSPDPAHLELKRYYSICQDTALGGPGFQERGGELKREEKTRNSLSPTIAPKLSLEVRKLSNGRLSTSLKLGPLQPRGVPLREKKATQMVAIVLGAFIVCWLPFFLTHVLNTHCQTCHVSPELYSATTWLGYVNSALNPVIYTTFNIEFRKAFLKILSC

[9] = biological target: Alpha-1D adrenergic receptor (Homo sapiens) (UniProt P25100); assay: Inhibition of human alpha1D adrenergic receptor at 10 uM relative to control
Chain of Alpha-1D adrenergic receptor (Homo sapiens) (P25100 whole entry): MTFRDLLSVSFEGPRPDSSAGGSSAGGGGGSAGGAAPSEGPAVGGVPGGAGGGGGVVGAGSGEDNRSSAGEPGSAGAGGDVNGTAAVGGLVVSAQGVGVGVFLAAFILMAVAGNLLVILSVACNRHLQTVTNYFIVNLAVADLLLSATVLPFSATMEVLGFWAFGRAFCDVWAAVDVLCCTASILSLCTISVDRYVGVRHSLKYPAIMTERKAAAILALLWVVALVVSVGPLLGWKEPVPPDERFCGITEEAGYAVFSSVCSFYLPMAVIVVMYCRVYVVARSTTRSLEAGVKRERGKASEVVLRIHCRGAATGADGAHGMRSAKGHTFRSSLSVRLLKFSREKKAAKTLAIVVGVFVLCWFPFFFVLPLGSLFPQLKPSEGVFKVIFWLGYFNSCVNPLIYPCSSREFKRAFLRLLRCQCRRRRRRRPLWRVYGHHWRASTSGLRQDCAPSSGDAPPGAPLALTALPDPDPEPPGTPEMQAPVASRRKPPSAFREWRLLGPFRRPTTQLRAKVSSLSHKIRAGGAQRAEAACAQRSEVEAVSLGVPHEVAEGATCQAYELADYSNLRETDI

[10] = biological target: Neuropeptide Y receptor type 2 (Homo sapiens) (UniProt P49146); assay: Inhibition of human neuropeptide YY2 receptor at 10 uM relative to control
[11] = biological target: 5-hydroxytryptamine receptor 1B (Rattus norvegicus) (UniProt P28564); assay: Inhibition of rat 5-HT1B receptor at 1 uM relative to control
Chain of 5-hydroxytryptamine receptor 1B (Rattus norvegicus) (P28564 whole entry): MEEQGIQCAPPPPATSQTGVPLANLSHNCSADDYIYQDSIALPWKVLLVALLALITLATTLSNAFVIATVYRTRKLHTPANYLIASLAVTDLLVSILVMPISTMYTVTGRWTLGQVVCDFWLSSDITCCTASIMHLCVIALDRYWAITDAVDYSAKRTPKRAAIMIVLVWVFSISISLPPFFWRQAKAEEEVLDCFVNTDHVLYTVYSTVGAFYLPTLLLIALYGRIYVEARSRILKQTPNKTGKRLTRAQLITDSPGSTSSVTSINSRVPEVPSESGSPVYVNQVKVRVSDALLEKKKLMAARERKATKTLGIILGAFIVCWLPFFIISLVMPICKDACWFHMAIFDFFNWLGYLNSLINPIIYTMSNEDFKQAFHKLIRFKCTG

[12] = biological target: Mitogen-activated protein kinase 3 (Homo sapiens) (UniProt P27361); assay: Inhibition of human MAPK3 at 100 uM relative to control
Chain of Mitogen-activated protein kinase 3 (Homo sapiens) (P27361 whole entry): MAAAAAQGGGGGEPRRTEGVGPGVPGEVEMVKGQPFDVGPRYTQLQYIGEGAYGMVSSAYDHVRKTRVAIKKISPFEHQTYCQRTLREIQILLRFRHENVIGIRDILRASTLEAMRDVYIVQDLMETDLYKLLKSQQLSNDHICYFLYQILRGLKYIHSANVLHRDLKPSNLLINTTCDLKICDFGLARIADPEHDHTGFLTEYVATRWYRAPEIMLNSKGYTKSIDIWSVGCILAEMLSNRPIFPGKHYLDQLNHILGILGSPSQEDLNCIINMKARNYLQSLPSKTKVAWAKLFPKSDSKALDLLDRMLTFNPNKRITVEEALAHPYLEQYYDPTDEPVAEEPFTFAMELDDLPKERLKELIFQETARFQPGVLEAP

[13] = biological target: Endothelin-converting enzyme 1 (Homo sapiens) (UniProt P42892); assay: Inhibition of human ECE-1 at 10 uM relative to control
[14] = biological target: Beta-2 adrenergic receptor (Homo sapiens) (UniProt P07550); assay: Inhibition of human beta2 adrenergic receptor at 10 uM relative to control
[15] = biological target: Neprilysin (Homo sapiens) (UniProt P08473); assay: Inhibition of human neutral endopeptidase at 10 uM relative to control
[16] = biological target: Calcitonin gene-related peptide type 1 receptor (Homo sapiens) (UniProt Q16602); assay: Inhibition of human CGRP1 at 10 uM relative to control
Chain of Calcitonin gene-related peptide type 1 receptor (Homo sapiens) (Q16602 whole entry): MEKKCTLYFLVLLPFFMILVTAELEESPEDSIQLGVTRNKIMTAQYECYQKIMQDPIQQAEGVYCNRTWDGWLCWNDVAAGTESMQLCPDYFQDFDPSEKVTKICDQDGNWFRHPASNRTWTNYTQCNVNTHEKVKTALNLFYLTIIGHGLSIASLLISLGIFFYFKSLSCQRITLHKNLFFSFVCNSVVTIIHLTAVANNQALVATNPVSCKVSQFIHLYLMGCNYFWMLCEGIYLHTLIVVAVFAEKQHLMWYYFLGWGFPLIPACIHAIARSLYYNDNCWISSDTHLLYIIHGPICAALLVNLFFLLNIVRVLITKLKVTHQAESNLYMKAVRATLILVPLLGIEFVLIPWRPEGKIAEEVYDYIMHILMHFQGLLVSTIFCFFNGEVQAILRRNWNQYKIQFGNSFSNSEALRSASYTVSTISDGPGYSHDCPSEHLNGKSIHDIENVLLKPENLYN

[17] = biological target: Small conductance calcium-activated potassium channel (Rattus norvegicus) (UniProt P70604+P70606+P70605); assay: Inhibition of rat potassium channel [SKCA] at 10 uM relative to control; type: protein assay
[18] = biological target: C-X-C chemokine receptor type 2 (Homo sapiens) (UniProt P25025); assay: Inhibition of human CXCR2 at 10 uM relative to control
Chain of C-X-C chemokine receptor type 2 (Homo sapiens) (P25025 whole entry): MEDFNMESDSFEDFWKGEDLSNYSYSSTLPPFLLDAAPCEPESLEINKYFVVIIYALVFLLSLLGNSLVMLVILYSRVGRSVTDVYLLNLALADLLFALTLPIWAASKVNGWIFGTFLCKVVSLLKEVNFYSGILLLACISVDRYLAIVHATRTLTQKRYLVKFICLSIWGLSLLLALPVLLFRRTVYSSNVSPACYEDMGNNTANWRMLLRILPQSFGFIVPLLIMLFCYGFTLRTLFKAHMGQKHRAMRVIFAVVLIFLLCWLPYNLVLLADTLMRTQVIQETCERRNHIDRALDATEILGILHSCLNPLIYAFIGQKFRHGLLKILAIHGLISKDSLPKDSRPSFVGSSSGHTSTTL

Rattus norvegicus [19] = organism: Rattus norvegicus; assay: Inhibition of rat choline transporter at 10 uM relative to control
[20] = biological target: Endothelin-1 receptor (Homo sapiens) (UniProt P25101); assay: Inhibition of human ETA receptor at 10 uM relative to control
[21] = biological target: Macrophage metalloelastase (Homo sapiens) (UniProt P39900); assay: Inhibition of human MMP-12 at 10 uM relative to control
Chain of Macrophage metalloelastase (Homo sapiens) (P39900 106-470 limits assumed): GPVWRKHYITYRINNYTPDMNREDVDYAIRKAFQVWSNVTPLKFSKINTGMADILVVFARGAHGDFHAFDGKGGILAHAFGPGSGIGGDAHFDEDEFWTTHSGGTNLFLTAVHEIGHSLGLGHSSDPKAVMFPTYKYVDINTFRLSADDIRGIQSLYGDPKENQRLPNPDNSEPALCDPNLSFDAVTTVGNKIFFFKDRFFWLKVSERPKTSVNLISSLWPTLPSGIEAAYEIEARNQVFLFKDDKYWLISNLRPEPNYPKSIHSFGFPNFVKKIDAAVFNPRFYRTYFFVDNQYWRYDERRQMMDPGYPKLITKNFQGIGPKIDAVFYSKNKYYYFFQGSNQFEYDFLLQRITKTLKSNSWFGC

D(3) dopamine receptor [22] = biological target: T2, D(3) dopamine receptor; assay: Inhibition of human dopamine D3 receptor at 10 nM relative to control
[23] = biological target: Melanocortin receptor 4 (Homo sapiens) (UniProt P32245); assay: Inhibition of human MC4 receptor at 10 uM relative to control
Chain of Melanocortin receptor 4 (Homo sapiens) (P32245 whole entry): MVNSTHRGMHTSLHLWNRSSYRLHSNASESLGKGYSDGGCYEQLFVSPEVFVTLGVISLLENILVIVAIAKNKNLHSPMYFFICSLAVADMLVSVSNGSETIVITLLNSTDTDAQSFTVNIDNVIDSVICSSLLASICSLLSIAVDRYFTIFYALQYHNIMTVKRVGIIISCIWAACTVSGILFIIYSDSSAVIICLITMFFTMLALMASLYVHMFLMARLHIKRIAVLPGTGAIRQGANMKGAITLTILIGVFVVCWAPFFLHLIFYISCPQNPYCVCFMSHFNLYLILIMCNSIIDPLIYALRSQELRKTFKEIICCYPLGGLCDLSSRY

Rattus norvegicus [24] = organism: Rattus norvegicus; assay: Inhibition of rat 5-HT2 receptor at 10 uM relative to control
[25] = biological target: Inositol 1,4,5-trisphosphate-gated calcium channel ITPR1 (Rattus norvegicus) (UniProt P29994); assay: Inhibition of rat IP3 receptor at 10 uM relative to control
Caspase-7 (Homo sapiens) = Caspase-7 (Homo sapiens) (UniProt P55210); assay: Inhibition of human caspase 7 at 10 uM relative to control
[26] = biological target: B1 bradykinin receptor (Homo sapiens) (UniProt P46663); assay: Inhibition of human bradykinin B1 receptor at 10 uM relative to control
Chain of B1 bradykinin receptor (Homo sapiens) (P46663 whole entry): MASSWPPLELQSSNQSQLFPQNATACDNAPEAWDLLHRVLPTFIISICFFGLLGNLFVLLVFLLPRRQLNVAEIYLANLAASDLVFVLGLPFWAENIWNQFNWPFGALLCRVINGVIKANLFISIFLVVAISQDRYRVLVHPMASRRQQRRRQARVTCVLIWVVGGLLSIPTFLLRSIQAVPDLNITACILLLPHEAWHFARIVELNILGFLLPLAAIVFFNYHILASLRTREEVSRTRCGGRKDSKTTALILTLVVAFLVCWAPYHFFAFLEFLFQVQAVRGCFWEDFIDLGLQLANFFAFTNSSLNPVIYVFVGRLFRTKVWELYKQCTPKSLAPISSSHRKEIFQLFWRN

Rattus norvegicus [27] = assay: Antiinsomnic activity in rat EEG model assessed as decrease in light sleep time at 15 mg/kg, po; type: functional, organism-based; set-up: dose 15 mg/kg
How it was run: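 Rats with EEG telemetry given 15 mg/kg orally during their active period, vehicle 20% Vitamin E TPGS in water. Sleep architecture (active wake, light sleep, delta and REM sleep) scored from EEG.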

[28] = biological target: Adenosine receptor A1 (Homo sapiens) (UniProt P30542); assay: Inhibition of human adenosine A1 receptor at 10 uM relative to control
[29] = biological target: Somatostatin receptor type 1 (Homo sapiens) (UniProt P30872); assay: Inhibition of human SST1 receptor at 10 uM relative to control
[30] = biological target: Substance-K receptor (Homo sapiens) (UniProt P21452); assay: Inhibition of human NK2 receptor at 10 uM relative to control
[31] = biological target: 5-hydroxytryptamine receptor 1B (Rattus norvegicus) (UniProt P28564); assay: Inhibition of rat 5-HT1B receptor at 10 uM relative to control
[32] = biological target: Phosphodiesterase 3 (Homo sapiens) (UniProt Q14432+Q13370); assay: Inhibition of human PDE3 at 100 uM relative to control; type: protein assay
[33] = biological target: T1, 5-hydroxytryptamine receptor 1A (Homo sapiens); assay: Inhibition of human 5-HT1A receptor at 10 nM relative to control
[34] = biological target: Muscarinic acetylcholine receptor M1 (Homo sapiens) (UniProt P11229); assay: Inhibition of human muscarinic M1 receptor at 10 uM relative to control
[35] = biological target: 5-hydroxytryptamine receptor 2B (Homo sapiens, UniProt P41595); assay: Inhibition of human 5-HT2B receptor at 10 uM relative to control
Chain of 5-hydroxytryptamine receptor 2B (P41595 whole entry): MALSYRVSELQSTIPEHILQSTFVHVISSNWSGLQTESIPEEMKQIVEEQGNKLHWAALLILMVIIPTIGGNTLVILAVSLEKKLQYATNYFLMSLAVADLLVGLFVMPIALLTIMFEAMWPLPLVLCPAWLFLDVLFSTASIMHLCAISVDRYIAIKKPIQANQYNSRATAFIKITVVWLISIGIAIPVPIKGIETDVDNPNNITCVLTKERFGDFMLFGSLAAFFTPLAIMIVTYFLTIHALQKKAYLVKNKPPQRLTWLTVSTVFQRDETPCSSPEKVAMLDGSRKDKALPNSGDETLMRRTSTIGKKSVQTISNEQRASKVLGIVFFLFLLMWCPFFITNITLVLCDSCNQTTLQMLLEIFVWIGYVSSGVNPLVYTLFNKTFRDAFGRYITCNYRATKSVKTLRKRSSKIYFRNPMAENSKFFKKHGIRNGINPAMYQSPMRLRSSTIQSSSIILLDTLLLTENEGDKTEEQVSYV

[36] = biological target: Cholecystokinin receptor type A (Homo sapiens) (UniProt P32238); assay: Inhibition of human CCKA receptor at 10 uM relative to control

inhibition [1]: 29%
inhibition [2]: 8%
inhibition [3]: 1%
inhibition [4]: 18%
inhibition [5]: 69%
inhibition [6]: 30%
inhibition [7]: 20%
inhibition (Cavia porcellus): 15%
inhibition (D(3) dopamine receptor [8]): 51%
inhibition [9]: 26%
inhibition [10]: 0%
inhibition [11]: 30%
inhibition [12]: 10%
inhibition [13]: -10%
inhibition [14]: 23%
inhibition [15]: -5%
inhibition [16]: -10%
inhibition [17]: 9%
inhibition [18]: 0%
inhibition (Rattus norvegicus [19]): 1%
inhibition [20]: 4%
inhibition [21]: -6%
inhibition (D(3) dopamine receptor [22]): 5%
inhibition [23]: 6%
inhibition (Rattus norvegicus [24]): 17%
inhibition [25]: 0%
inhibition (Caspase-7 (Homo sapiens)): 1%
inhibition [26]: 3%
inhibition [28]: 22%
inhibition [29]: 14%
inhibition [30]: 25%
inhibition [31]: 73%
inhibition [32]: 0%
inhibition [33]: 2%
inhibition [34]: 0%
inhibition [35]: 84%
inhibition [36]: 9%
Compound: COc1ccc(CNC(=O)c2cc(-c3cc(Cl)cc(Cl)c3)cnc2-c2cccnc2)cc1OC
Activity (Rattus norvegicus [27]): Active
